One data set concerns the target T1, Chloride anion exchanger (Mus musculus, UniProt Q9WVC8).
T1 sequence (Q9WVC8 whole entry): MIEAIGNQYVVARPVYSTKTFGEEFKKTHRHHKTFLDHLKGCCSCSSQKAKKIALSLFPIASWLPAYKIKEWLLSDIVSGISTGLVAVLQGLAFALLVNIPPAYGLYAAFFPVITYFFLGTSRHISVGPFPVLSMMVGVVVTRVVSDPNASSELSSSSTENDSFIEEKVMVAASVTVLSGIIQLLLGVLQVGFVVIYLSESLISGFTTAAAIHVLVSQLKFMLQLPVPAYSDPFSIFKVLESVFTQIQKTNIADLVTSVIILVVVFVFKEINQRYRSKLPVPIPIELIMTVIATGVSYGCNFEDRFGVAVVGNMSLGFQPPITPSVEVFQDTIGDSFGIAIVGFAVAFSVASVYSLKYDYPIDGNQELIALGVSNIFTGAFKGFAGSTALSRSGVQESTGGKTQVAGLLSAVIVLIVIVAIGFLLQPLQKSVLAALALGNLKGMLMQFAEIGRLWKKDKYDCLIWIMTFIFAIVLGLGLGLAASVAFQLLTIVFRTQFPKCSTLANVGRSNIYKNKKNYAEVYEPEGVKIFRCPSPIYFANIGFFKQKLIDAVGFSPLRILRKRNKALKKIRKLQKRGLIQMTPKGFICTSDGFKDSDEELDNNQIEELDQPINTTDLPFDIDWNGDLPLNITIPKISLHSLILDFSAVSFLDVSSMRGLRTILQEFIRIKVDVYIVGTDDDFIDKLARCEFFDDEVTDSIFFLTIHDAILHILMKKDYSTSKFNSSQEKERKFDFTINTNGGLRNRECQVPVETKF
Nature of the data set: Inhibition of mouse slc26a3 expressed in FRT cells co-expressing EYFP-H148Q/I152L/F46L assessed as reduction in protein-mediated chloride/iodide exchange preincubated for 10 mins followed by NaI-substituted PBS addition and measured by YFP-based fluorescence assay. The class given is cell-based. A digest of the protocol: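 Chloride/iodide exchange was assayed in FRT cells co-expressing murine slc26a3 and EYFP-H148Q/I152L/F46L. Cells in PBS received iodide-substituted PBS (NaCl replaced by 140 mM NaI), and the fluorescence quenching rate was measured. Concentration–inhibition data were fitted to a single-site model for IC50. Data are representative of 3 replicates.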

A short description of data set [1]: AUC in mouse at 5 mg/kg, ip by LC-MS analysis. It counts as ADME, organism-based. The note with it: in vivo. A digest of the protocol: (§1)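 Single intraperitoneal or oral dose in mice at 5 mg/kg (vehicle: saline with 5% DMSO and 10% Kolliphor HS 15) or 10 mg/kg (vehicle: PBS with 5% DMSO and 20% (2-hydroxypropyl)-β-cyclodextrin). Blood taken by retroorbital puncture at set times, serum separated by centrifugation at 4000 g for 20 min at 24 °C, compound quantified by LC/MS.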

Data set [2] is described as follows: AUC in mouse at 5 mg/kg, po by LC-MS analysis. It counts as ADME, organism-based. Conditions: in vivo. A digest of the protocol:
as §1

Data set [3] can be described thus: Tmax in mouse at 5 mg/kg, po by LC-MS analysis. The note with it: in vivo. It counts as ADME, organism-based. A digest of the protocol: as §1
Data set [4] in a line: Tmax in mouse at 5 mg/kg, ip by LC-MS analysis. The note with it: in vivo. The class given is ADME, organism-based. In short, it runs like this: as §1
Data set [5] in a line: Cmax in mouse at 5 mg/kg, po by LC-MS analysis. The class given is ADME, organism-based. The arrangement: dose 5 mg/kg, route oral. Conditions: in vivo. A digest of the protocol: as §1
The nature of data set [6]: Cmax in mouse at 5 mg/kg, ip by LC-MS analysis. More on the design: dose 5 mg/kg, route intraperitoneal. The class given is ADME, organism-based. Conditions: in vivo. A digest of the protocol:
as §1

The nature of data set [7]: Time at which serum concentration stays above in vitro IC50 for inhibition of mouse slc26a3 expressed in FRT cells in mouse at 5 mg/kg, po or ip by LC-MS analysis. The class given is organism-based. Conditions: in vivo. In short, it runs like this:
as §1

These results are taken from ChEMBL document CHEMBL4373708 (J Med Chem, 2019).

In general, IC50 refers to the concentration needed to halve the response being measured. On to `Cc1c(CC(=O)O)c(=O)oc2c(C)c(OCc3cccc(Cl)c3)ccc12`, for which the IC50 at Chloride anion exchanger came to 1 µM.

What is called AUC is concentration integrated over time. The low end stands for low exposure, the high end for high exposure. For orientation: Tmax means the time from dosing to the highest level. For orientation: Cmax means the peak of the concentration-time curve. Consider `Cc1c(CC(=O)O)c(=O)oc2c(C)c(OCc3cccc(Br)c3)ccc12`, for which the AUC in data set [1] was found to be 231 µM·h; in data set [2], 124 µM·h. The time of peak concentration (Tmax) came to 5.8 h in data set [3] and 1.5 h in data set [4]. The Cmax was 9.4 µM in data set [5] and 24.3 µM in data set [6]. Moreover, the Time entry in data set [7] is “>= 24 hr”.

Take `Cc1cc(C)cc(COc2ccc3c(C)c(CC(=O)O)c(=O)oc3c2C)c1`: on Chloride anion exchanger, the IC50 is 15 µM.

As for `Cc1c(CC(N)=O)c(=O)oc2c(C)c(OCc3cccc(Br)c3)ccc12`, the IC50 at Chloride anion exchanger turned out to be 3.3 µM.

In the case of `Cc1c(CC(=O)O)c(=O)oc2c(C)c(OCc3ccccc3Cl)ccc12`, the IC50 at Chloride anion exchanger turned out to be 18 µM.

Regarding `Cc1c(CC(=O)O)c(=O)oc2c(C)c(OCc3ccccn3)ccc12`, the IC50 on Chloride anion exchanger is above 5 µM.

On to `Cc1c(CCC(=O)O)c(=O)oc2c(C)c(OCc3cccc(I)c3)ccc12`, for which the IC50 on Chloride anion exchanger was above 5 µM.

Turning to `Cc1cccc(S(=O)(=O)Oc2ccc3c(C)c(CC(=O)O)c(=O)oc3c2C)c1`, the half-inhibitory concentration (IC50) on Chloride anion exchanger was above 5 µM.

On to `Cc1c(CC(=O)O)c(=O)oc2c(C)c(OCCC(=O)O)ccc12`, for which, at Chloride anion exchanger, the IC50 was above 5 µM.

As to `COCCOc1ccc2c(C)c(CC(=O)O)c(=O)oc2c1C`, the IC50 on Chloride anion exchanger was above 5 µM.

For the molecule `Cc1c(CC(=O)O)c(=O)oc2c(C)c(OCc3cc(F)cc(C(F)(F)F)c3)ccc12`, the IC50 on Chloride anion exchanger was 0.06 µM.

`CCCCOc1ccc2c(C)c(CC(=O)O)c(=O)oc2c1C`: at Chloride anion exchanger, the IC50 is 1.5 µM.

Turning to `Cc1c(CCC(=O)O)c(=O)oc2c(C)c(OCc3cccc(Br)c3)ccc12`, at Chloride anion exchanger, the IC50 is above 5 µM.

Regarding `Cc1c(OCc2cccc(Br)c2)ccc2cc(C(=O)O)c(=O)oc12`, the IC50 at Chloride anion exchanger was above 5 µM.

Take `CCCOc1ccc2c(C)c(CC(=O)O)c(=O)oc2c1C`: the IC50 at Chloride anion exchanger is above 5 µM.

With `CCCCCOc1ccc2c(C)c(CC(=O)O)c(=O)oc2c1C`, the IC50 on Chloride anion exchanger was 1 µM.

For `Cc1c(CC(=O)O)c(=O)oc2c(C)c(OCc3cccnc3)ccc12`, at Chloride anion exchanger, the IC50 is above 5 µM.

With `Cc1c(CC(=O)O)c(=O)oc2c(C)c(OCc3ccc(Br)cc3)ccc12`, the IC50 at Chloride anion exchanger is above 5 µM.

Take `Cc1c(OCc2cccc(I)c2)ccc2cc(C(=O)O)c(=O)oc12`: the half-inhibitory concentration (IC50) on Chloride anion exchanger was above 5 µM.

Regarding `Cc1c(CC(=O)O)c(=O)oc2c(C)c(OCc3ccncc3)ccc12`, on Chloride anion exchanger, the IC50 is above 5 µM.

Consider `Cc1c(CC(=O)O)c(=O)oc2c(C)c(OCc3ccccc3Br)ccc12`, for which, at Chloride anion exchanger, the IC50 is 10 µM.

Regarding `Cc1c(OCc2cccc(Br)c2)ccc2cc(C(=O)NO)c(=O)oc12`, the IC50 at Chloride anion exchanger is 0.45 µM.

With `Cc1c(CC(=O)O)c(=O)oc2c(C)c(OCc3cccc(F)c3)ccc12`, at Chloride anion exchanger, the IC50 was 0.9 µM.

As to `Cc1c(OCc2cccc(Br)c2)ccc2cc(C(N)=O)c(=O)oc12`, on Chloride anion exchanger, the IC50 is above 5 µM.

As to `Cc1c(CC(=O)O)c(=O)oc2c(C)c(OCCc3cccc(C(F)(F)F)c3)ccc12`, the IC50 on Chloride anion exchanger was above 5 µM.

Take `Cc1c(CC(=O)O)c(=O)oc2c(C)c(OCc3cccc(C(F)(F)F)n3)ccc12`: at Chloride anion exchanger, the 50% inhibitory concentration (IC50) was above 5 µM.

As to `C=CCOc1ccc2c(C)c(CC(=O)O)c(=O)oc2c1C`, at Chloride anion exchanger, the IC50 was above 5 µM.

With `Cc1cccc(COc2ccc3c(C)c(CC(=O)O)c(=O)oc3c2C)c1`, on Chloride anion exchanger, the IC50 came to 0.5 µM.

As for `Cc1c(CC(=O)O)c(=O)oc2c(C)c(OCc3ccc(Cl)cc3)ccc12`, the IC50 on Chloride anion exchanger was above 5 µM.

Take `Cc1c(CC(=O)O)c(=O)oc2c(C)c(OCCn3cccc3)ccc12`: at Chloride anion exchanger, the IC50 was above 5 µM.

Regarding `Cc1c(CC(=O)O)c(=O)oc2c(C)c(OCc3cc(C(F)(F)F)cc(C(F)(F)F)c3)ccc12`, the half-maximal inhibitory concentration (IC50) on Chloride anion exchanger amounted to 0.3 µM.

With `Cc1c(CC(=O)O)c(=O)oc2c(C)c(OCc3cccc(CO)n3)ccc12`, the half-inhibitory concentration (IC50) at Chloride anion exchanger was above 5 µM.

With `Cc1c(CC(=O)O)c(=O)oc2c(C)c(OCc3ccc(I)cc3)ccc12`, the IC50 at Chloride anion exchanger is above 5 µM.

In the case of `Cc1c(CC(=O)O)c(=O)oc2c(C)c(OS(=O)(=O)c3cccc(Cl)c3)ccc12`, the IC50 on Chloride anion exchanger was above 5 µM.
